Assay results from ChEMBL document CHEMBL1926658, “The design, synthesis and biological evaluations of C-6 or C-7 substituted 2-hydroxyisoquinoline-1,3-diones as inhibitors of hepatitis C virus” (Bioorg Med Chem, 2012).

Tests used:
Hepatitis C virus [1] = test: Inhibition of recombinant HCV genotype 1b NS5B polymerase activity after 3 hrs by scintillation proximity assay; design: species or system Hepatitis C virus subtype 1b
Method in brief: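 Started with 450 nM oligo-U12 primer, 30 nM UTP, 75 nM poly(A) template and ³H-UTP; 3 h at room temperature, scintillation proximity read-out. Duplicates, ≥2 repeats; IC₅₀ from eight serial dilutions.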

Hepatitis C virus [2] = test: Antiviral activity against HCV genotype 1b infected in human HuH7 cells assessed as reduction in luciferase activity at 10 uM after 3 days; assay type: functional, Hepacivirus hominis, Huh-7; design: scale not given: the % may be the effect or the level left
Method in brief: (§1)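 Huh-7/HCV1b-Rluc genotype 1b replicon cells plated at 6 × 10³/well without G418; next day compound in DMSO added, 37 °C/5% CO₂ for 3 days. Live-cell renilla luciferase substrate (1:1000) added, luminescence read immediately. Triplicates, ≥2 independent runs. Single-point tests at 10 µM with ribavirin (10 µM) and 2'-C-methyl adenosine (500 nM) controls; EC₅₀ from eight serial dilutions versus vehicle.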

[3] = Cytotoxicity against human HuH7 cells infected with HCV1b assessed as cell viability at 10 uM after 3 days by MTS assay; assay type: cell-based, Huh-7; details: read-out: Activity
Method in brief: (§2)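 Replicon cells (Huh-7/HCV1b-Rluc) seeded at 6 × 10³/well minus G418, then exposed next day to compound in DMSO for three days at 37 °C/5% CO₂. Viability read with MTS reagent (CellTiter 96 AQueous One) by absorbance at […]. CC₅₀ taken as concentration reducing proliferation by 50%, fitted from eight serial dilutions against vehicle-treated cells.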

Hepatitis C virus [4] = test: Antiviral activity against HCV genotype 1b infected in human HuH7 cells after 3 days by renilla luciferase reporter assay; assay type: functional, organism-based, Hepacivirus hominis; details: Huh-7, 72 h; method in brief: as §1
[5] = Cytotoxicity against human HuH7 cells infected with HCV1b after 3 days by MTS assay; assay type: cell-based, Huh-7; method in brief: as §2
[6] = Therapeutic index, ratio of CC50 for human HuH7 cells infected with HCV1b to EC50 for HCV genotype 1b; assay type: cell-based, Huh-7; details: read-out: Ratio CC50/EC50
Method in brief: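 Index computed as CC₅₀/EC₅₀, both values from 3-day assays in Huh-7/HCV1b-Rluc replicon cells: EC₅₀ from renilla luciferase signal, CC₅₀ from MTS absorbance at 450 nm, each fitted from eight serial dilutions against vehicle.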

[7] = Inhibition of HCV NS5b RNA-dependent RNA polymerase; design: species or system Hepacivirus hominis

Row | Structure (SMILES) | IC50 (Hepatitis C virus [1]) [µM] | Activity (Hepatitis C virus [2]) [%] | viability at 72 h, 10 µM [3] [%] | EC50 (Hepatitis C virus [4]) [µM] | CC50 at 72 h [5] [µM] | selectivity ratio [6] | IC50 [7] [µM]
1 | O=C1Cc2ccc(-c3ccco3)cc2C(=O)N1O | 18 | 51 | 21 |  |  |  | 
2 | O=C1Cc2ccc(-c3cccs3)cc2C(=O)N1O |  | 99 | 21 |  |  |  | 
3 | O=C1Cc2ccc(-c3ccc(F)c(F)c3)cc2C(=O)N1O |  | 100 | 33 |  |  |  | 
4 | O=C1Cc2ccc(-c3ccc(F)c(Cl)c3)cc2C(=O)N1O | 7.1 | 30 | 83 |  |  |  | 
5 | COc1cccc(-c2ccc3c(c2)C(=O)N(O)C(=O)C3)c1 |  | 54 | 37 |  |  |  | 
6 | O=C1Cc2ccc(-c3cc4ccccc4o3)cc2C(=O)N1O |  | 83 | 33 |  |  |  | 
7 | O=C1Cc2cc(-c3ccco3)ccc2C(=O)N1O | 1.3 | 89 | 96 | 1.9 | 13 | 6.8 | 
8 | Cc1ccc(-c2ccc3c(c2)CC(=O)N(O)C3=O)o1 | 18 | 76 | 87 | 4.3 | 11 | 2.6 | 
9 | O=C1Cc2cc(-c3ccoc3)ccc2C(=O)N1O | 11 | 100 | 52 |  |  |  | 
10 | O=C1Cc2cc(-c3cccc4c3oc3ccccc34)ccc2C(=O)N1O |  | 98 | 28 |  |  |  | 
11 | O=C1Cc2cc(-c3cc4ccccc4o3)ccc2C(=O)N1O |  | 73 | 46 |  |  |  | 
12 | O=C1Cc2cc(-c3cccs3)ccc2C(=O)N1O | 7.3 | 93 | 100 | 1.7 | 18 | 11 | 
13 | O=C1Cc2cc(-c3ccsc3)ccc2C(=O)N1O | 9 | 72 | 100 | 44 | 98 | 2.2 | 
14 | O=C1Cc2cc(-c3csc4ccccc34)ccc2C(=O)N1O |  | 95 | 34 |  |  |  | 
15 | O=C1Cc2cc(-c3cccc4c3sc3ccccc34)ccc2C(=O)N1O |  | 95 | 32 |  |  |  | 
16 | O=C1Cc2cc(-c3ccc4c(c3)OCO4)ccc2C(=O)N1O |  | 28 | 79 |  |  |  | 
17 | O=C1Cc2cc(-c3ccc(C(F)(F)F)cc3)ccc2C(=O)N1O |  | 93 | 29 |  |  |  | 
18 | O=C1Cc2cc(-c3ccc(F)cc3)ccc2C(=O)N1O | 20 | 73 | 90 | 9.6 | 11 | 1.2 | 
19 | O=C1Cc2cc(-c3ccc(F)c(F)c3)ccc2C(=O)N1O |  | 78 | 34 |  |  |  | 
20 | O=C1Cc2cc(-c3cccc(-c4ccccc4)c3)ccc2C(=O)N1O |  | 95 | 23 |  |  |  | 
21 | CS(=O)(=O)c1ccc(-c2ccc3c(c2)CC(=O)N(O)C3=O)cc1 |  | 3 | 100 |  |  |  | 
22 | N#Cc1cc(COc2cccc(C(=O)/C=C(\O)C(=O)O)c2)c(Cl)cc1Cl | 0.015 |  |  |  |  |  | 0.045
23 | O=C1Cc2ccc(I)cc2C(=O)N1O | 15 | 79 | 86 | 3.9 | 27 | 6.9 | 
24 | C[C@@]1(O)[C@H](O)[C@@H](CO)O[C@H]1n1cnc2c(N)ncnc21 |  |  |  |  | 55 | 270 | 
25 | NC(=O)c1ncn([C@@H]2O[C@H](CO)[C@@H](O)[C@H]2O)n1 [RIBAVIRIN] |  |  |  | 14 | 32 | 2.3 | 
